Experimental data as given in ChEMBL document CHEMBL3621084, “Discovery of 2-Pyridinone Aminals: A Prodrug Strategy to Advance a Second Generation of HIV-1 Integrase Strand Transfer Inhibitors” (J Med Chem, 2015).
In brackets after ≈: the same amount, converted by molar mass.

What was measured:
[1] = tested on: Human immunodeficiency virus 1; assay: Resistance index, ratio of IC50 for antiviral activity against HIV1 expressing integrase Q148R mutant to IC50 for antiviral activity against HIV1 expressing wild type integrase; type: functional
Summary of the method: (§1)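 Fold shift computed as the inflection point (IP) against mutant HIV-1 divided by the IP against wild-type virus. Both IPs come from a kinetic HIV replication (viral kinetics) potency assay run in 50% normal human serum (NHS).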

[2] = Intrinsic clearance in human hepatocytes at 1 uM by LC-MS/MS method; type: ADME, cell-based, Hepatocyte; settings: read-out: CLH
[3] = tested on: Human immunodeficiency virus 1; assay: Resistance index, ratio of IC50 for antiviral activity against HIV1 expressing integrase E92Q mutant to IC50 for antiviral activity against HIV1 expressing wild type integrase; type: functional; summary of the method: as §1
[4] = tested on: Human immunodeficiency virus 1; assay: Antiviral activity against HIV1 infected in human MT4 cells expressing GFP incubated for 48 to 72 hrs in absence of 50% normal human serum by multiple round viral replication kinetics assay; type: functional
[5] = tested on: Human immunodeficiency virus 1; assay: Resistance index, ratio of IC50 for antiviral activity against HIV1 expressing integrase Y143R mutant to IC50 for antiviral activity against HIV1 expressing wild type integrase; type: functional; summary of the method: as §1
[6] = Oral bioavailability in rat; type: ADME, organism-based; settings: in vivo
[7] = Plasma clearance in rat; type: ADME, organism-based
[8] = Plasma clearance in dog; type: ADME, organism-based, Canis lupus familiaris
[9] = tested on: Human immunodeficiency virus 1; assay: Antiviral activity against HIV1 infected in human MT4 cells expressing GFP incubated for 48 to 72 hrs in presence of 50% normal human serum by multiple round viral replication kinetics assay; type: functional
[10] = Oral bioavailability in dog; type: ADME, organism-based, Canis lupus familiaris; settings: in vivo
[11] = Half life in Wistar-Hanover rat at 0.2 mg/kg, iv by LC-MS/MS method; settings: in vivo
[12] = tested on: Canis familiaris; assay: (§2) Oral bioavailability in beagle dog at 2 mg/kg by LC-MS/MS method; type: ADME, organism-based, Canis lupus familiaris; settings: in vivo
[13] = AUC (0 to infinity) in Wistar-Hanover rat at 2 mg/kg, po by LC-MS/MS method; type: ADME, organism-based; set-up: dose 2 mg/kg, route oral, time infinity; settings: in vivo
[14] = Volume of distribution at steady state in beagle dog at 0.5 mg/kg, iv by LC-MS/MS method; type: ADME, organism-based, Canis lupus familiaris; settings: in vivo, read-out: Vdss
[15] = tested on: Canis familiaris; assay: (§3) AUC (0 to infinity) in beagle dog at 2 mg/kg, po by LC-MS/MS method; type: ADME, organism-based, Canis lupus familiaris; set-up: dose 2 mg/kg, route oral, time infinity; settings: in vivo
[16] = Half life in beagle dog at 0.5 mg/kg, iv by LC-MS/MS method; settings: in vivo
[17] = Volume of distribution at steady state in Wistar-Hanover rat at 0.2 mg/kg, iv by LC-MS/MS method; type: ADME, organism-based; settings: in vivo, read-out: Vdss
[18] = Oral bioavailability in Wistar-Hanover rat at 2 mg/kg by LC-MS/MS method; type: ADME, organism-based; settings: in vivo
[19] = Plasma clearance in Wistar-Hanover rat at 0.2 mg/kg, iv by LC-MS/MS method; type: ADME, organism-based
[20] = Protein binding in human plasma at 2.5 uM incubated for 4 hrs by LC-MS/MS detection based equilibrium dialysis method; type: ADME, cell-free; settings: read-out: PPB (converted)
[21] = Permeability in LLC-PK1 cells at 1 uM incubated for 3 hrs by LC-MS/MS method; type: ADME, cell-based, Sus scrofa; settings: pig, read-out: permeability
[22] = as §2; type: ADME, organism-based, Canis lupus familiaris; settings: beagle, in vivo
[23] = Solubility in FaSSiF at pH 6.5 at room temperature incubated for 4 hrs; type: physicochemical
[24] = Protein binding in beagle dog plasma at 2.5 uM incubated for 4 hrs by LC-MS/MS detection based equilibrium dialysis method; type: ADME, cell-free, Canis lupus familiaris; settings: read-out: PPB (converted)
[25] = target: Cytochrome P450 3A4 (Homo sapiens, UniProt P08684); assay: Time dependent inhibition of CYP3A4 (unknown origin); type: ADME
Cytochrome P450 3A4, sequence (P08684 whole entry): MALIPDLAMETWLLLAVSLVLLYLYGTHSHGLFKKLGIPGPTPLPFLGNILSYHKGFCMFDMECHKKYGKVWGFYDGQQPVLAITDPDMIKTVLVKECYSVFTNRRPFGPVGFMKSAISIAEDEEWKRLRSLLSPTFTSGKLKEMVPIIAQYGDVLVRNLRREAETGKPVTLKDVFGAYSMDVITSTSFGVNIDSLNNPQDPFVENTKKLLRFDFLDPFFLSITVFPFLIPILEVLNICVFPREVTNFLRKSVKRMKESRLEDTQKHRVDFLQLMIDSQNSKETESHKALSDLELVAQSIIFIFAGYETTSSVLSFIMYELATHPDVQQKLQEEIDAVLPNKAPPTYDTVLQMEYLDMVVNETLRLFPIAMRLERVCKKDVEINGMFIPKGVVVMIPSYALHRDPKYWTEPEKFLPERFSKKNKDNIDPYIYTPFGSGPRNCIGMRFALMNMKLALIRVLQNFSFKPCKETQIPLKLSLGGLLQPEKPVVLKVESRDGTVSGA

[26] = Solubility in SGF at pH 1.8 at room temperature incubated for 4 hrs; type: physicochemical
[27] = Plasma clearance in beagle dog at 0.5 mg/kg, iv by LC-MS/MS method; type: ADME, organism-based, Canis lupus familiaris
[28] = tested on: Canis familiaris; assay: AUC (0 to infinity) in beagle dog assessed as (1R,2R,5S)-8'-(3-chloro-4-fluorobenzyl)-6'-hydroxy-2'-((S)-2-hydroxypropyl)-9',10'-dihydro-1'H-spiro[bicyclo[3.1.0]hexane-2,3'-imidazo[5,1-a][2,6]naphthyridine]-1',5',7'(2'H,8'H)-trione level at 2 mg/kg, po by LC-MS/MS method; type: ADME, organism-based, Canis lupus familiaris; set-up: dose 2 mg/kg, time infinity, route oral; settings: in vivo
Summary of the method: (§4)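 Oral rising-dose studies were run in beagle dogs with prodrugs, at doses normalized to account for the promoiety so that they give the actual parent dose administered. The read-out was plasma exposure (AUC) of the parent compound.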

[29] = as §3; type: ADME, organism-based, Canis lupus familiaris; set-up: dose 2 mg/kg, route oral, time infinity; settings: beagle, in vivo
[30] = Permeability in MDCK2 cells at 1 uM incubated for 3 hrs by LC-MS/MS method; type: ADME, cell-based, Canis lupus familiaris, MDCK-II; settings: dog, MDCK; read-out: permeability
[31] = Oral bioavailability in beagle dog at 1 mg/kg by LC-MS/MS method; type: ADME, organism-based, Canis lupus familiaris; settings: in vivo
[32] = Half life in beagle dog at 0.5 mg/kg, iv by LC-MS/MS method; settings: in vivo; remark: listed apart in the source
[33] = tested on: Canis familiaris; assay: AUC (0 to infinity) in beagle dog assessed as c(1R,2S,5R)-8'-(3-chloro-4-fluorobenzyl)-6'-hydroxy-1-(hydroxymethyl)-2'-methyl-9',10'-dihydro-1'H-spiro[bicyclo[3.1.0]hexane-2,3'-imidazo[5,1-a][2,6]naphthyridine]-1',5',7'(2'H,8'H)-trione evel at 2 mg/kg, po by LC-MS/MS method; type: ADME, organism-based, Canis lupus familiaris; set-up: dose 2 mg/kg, route oral, time infinity; settings: in vivo; summary of the method: as §4
[34] = AUC (0 to infinity) in beagle dog at 1 mg/kg, po by LC-MS/MS method; type: ADME, organism-based, Canis lupus familiaris; set-up: dose 1 mg/kg, route oral, time infinity; settings: in vivo

SMILES	Ratio IC50 [1]	Ratio IC50 [3]	IP [4] [nM]	Ratio IC50 [5]	IP [9] [nM]	Vd [14] [L/kg]	half-life [16] [h]	fraction unbound at 4 h, 2.5 µM [20]	Papp at 3 h, 1 µM [21] [nm/s]	solubility at 4 h [23] [mg/mL]	fraction unbound at 4 h, 2.5 µM [24]	TDI [25]	solubility at 4 h [26] [mg/mL]	clearance [27] [L/h/kg]	Papp at 3 h, 1 µM [30] [nm/s]	also measured
CC(C)n1c(C(=O)N(C)C)c2c(c(O)c1=O)C(=O)N(Cc1ccc(F)c(Cl)c1)CC2	1	1	6	2	53	–	–	–	–	–	–	–	–	–	–	CLint scaled at 1 µM [2]: < 1.2 L/h/kg; bioavailability [6]: 29%; clearance [7]: 0.138 L/h/kg; clearance [8]: 0.132 L/h/kg; bioavailability [10]: 44%
Cc1nnc(C(=O)NC(C)(C)c2nc(C(=O)NCc3ccc(F)cc3)c(O)c(=O)n2C)o1	–	–	9	–	53	–	–	–	–	–	–	–	–	–	–	–
O=C1N[C@]2(CC[C@H]3C[C@H]32)n2c1c1c(c(O)c2=O)C(=O)N(Cc2ccc(F)c(Cl)c2)CC1	5	3	2.5	1	600	0.19	16	–	–	–	–	–	–	–	–	half-life [11]: 14 h; F [12]: 27%; AUC(0-inf) [13]: 189 µM·h; AUC [15]: 47 µM·h; Vd [17]: 0.12 L/kg; bioavailability [18]: 29%; clearance [19]: 0.0072 L/h/kg
C[C@H](O)CN1C(=O)c2c3c(c(O)c(=O)n2[C@@]12CC[C@H]1C[C@H]12)C(=O)N(Cc1ccc(F)c(Cl)c1)CC3	1.5	1.5	2	1	67	0.6	5.9	0.025	148	0.058 (≈ 116 µM)	0.012	Not Active	0.03 (≈ 59.8 µM)	0.18	229	bioavailability [22]: 42%; AUC [28]: 11 µM·h; AUC(0-inf) [29]: 10.5 µM·h
CN1C(=O)c2c3c(c(O)c(=O)n2[C@]12CC[C@@H]1C[C@@]12CO)C(=O)N(Cc1ccc(F)c(Cl)c1)CC3	1	1	3	1	32	0.4	–	0.02	67	0.03 (≈ 61.5 µM)	0.014	Not Active	0.017 (≈ 34.8 µM)	0.114	84	bioavailability [31]: 26%; half-life [32]: 5 h; AUC [33]: 8 µM·h; AUC(0-inf) [34]: 4.9 µM·h
